From ChEMBL document CHEMBL4321820, “Identification and Optimization of Mechanism-Based Fluoroallylamine Inhibitors of Lysyl Oxidase-like 2/3” (J Med Chem, 2019)
The source made the active and inactive calls. The rule behind the calls is not given here.

Columns and labels:
Mus musculus = assay: Antifibrotic activity in CCl4-induced BALB/c mouse model of liver fibrosis assessed as reduction in liver fibrosis area at 5 mg/kg, po administered once daily at week 4 to 6 by picro-sirius red staining based microscopy; type: functional, organism-based
How it was run: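 Female BALB/c mice given CCl4 i.p. (1 mL/kg of 25% CCl4 in olive oil) twice weekly for 6 weeks; sacrificed 48 h after last dose. Test articles oral, once daily: prophylactic weeks 1-6 or therapeutic weeks 4-6; imatinib control 50 mg/kg daily weeks 1-6. One formalin-fixed liver lobe stained for Picro Sirius Red and α-SMA; fibrotic area as % of total liver area; mean ± SEM, one-way ANOVA with Dunnett's test.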

[1] = Prodrug conversion in BALB/c mouse plasma assessed as 1-[4-amino-2-fluoro-but-2-enyl]-3-[3-(dimethylsulfamoyl)phenyl]-2-methyl-indole-5-carboxylic acid hydrochloride formation at 20 mg/kg, po administered via gavage by HPLC-MS/MS analysis; type: ADME, organism-based; settings: in vivo
How it was run: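 Male BALB/c mice dosed by oral gavage at 20 mg/kg (n=3); plasma prodrug and released free acid quantified by LC-MS/MS; each point the mean of 3 animals.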

Protein-lysine 6-oxidase = molecular target: T1, Protein-lysine 6-oxidase (Homo sapiens, UniProt P28300); assay: Inhibition of LOX in human IMR90 cells using putrescine as substrate preincubated with enzyme for 30 mins followed by substrate addition and measured every 2.5 mins for 30 mins by Amplex-Red oxidation assay; type: cell-based
T1 sequence (P28300 whole entry): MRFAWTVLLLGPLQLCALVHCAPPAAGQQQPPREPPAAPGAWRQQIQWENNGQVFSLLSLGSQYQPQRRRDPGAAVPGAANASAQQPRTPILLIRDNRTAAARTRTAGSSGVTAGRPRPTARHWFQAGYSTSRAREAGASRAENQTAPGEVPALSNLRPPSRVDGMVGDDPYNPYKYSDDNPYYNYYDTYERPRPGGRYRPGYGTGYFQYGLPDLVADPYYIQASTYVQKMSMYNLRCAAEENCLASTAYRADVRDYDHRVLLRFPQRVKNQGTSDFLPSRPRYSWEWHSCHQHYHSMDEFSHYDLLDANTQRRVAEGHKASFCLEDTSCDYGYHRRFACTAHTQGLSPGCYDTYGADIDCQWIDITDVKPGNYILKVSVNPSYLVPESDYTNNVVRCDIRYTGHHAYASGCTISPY
How it was run: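 IMR90 fibroblasts grown in MEM/10% FBS to 80% confluence, then 48-72 h in phenol-red-free 0.1% FBS medium. Conditioned medium concentrated 40-fold (10 kDa). LOX and LOXL2 separated on a 50 kDa filter in 6 M urea/borate, then diluted back to 1.2 M urea. Preincubated 30 min at 37 °C with compound; Amplex Red/HRP/putrescine readout every 2.5 min over 30 min.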

Lysyl oxidase homolog 1 = molecular target: T2, Lysyl oxidase homolog 1 (Homo sapiens, UniProt Q08397); assay: Inhibition of recombinant human LOXL1 using putrescine as substrate preincubated with enzyme for 30 mins followed by substrate addition and measured every 2.5 mins for 30 mins by Amplex-Red oxidation assay
T2 sequence (Q08397 whole entry): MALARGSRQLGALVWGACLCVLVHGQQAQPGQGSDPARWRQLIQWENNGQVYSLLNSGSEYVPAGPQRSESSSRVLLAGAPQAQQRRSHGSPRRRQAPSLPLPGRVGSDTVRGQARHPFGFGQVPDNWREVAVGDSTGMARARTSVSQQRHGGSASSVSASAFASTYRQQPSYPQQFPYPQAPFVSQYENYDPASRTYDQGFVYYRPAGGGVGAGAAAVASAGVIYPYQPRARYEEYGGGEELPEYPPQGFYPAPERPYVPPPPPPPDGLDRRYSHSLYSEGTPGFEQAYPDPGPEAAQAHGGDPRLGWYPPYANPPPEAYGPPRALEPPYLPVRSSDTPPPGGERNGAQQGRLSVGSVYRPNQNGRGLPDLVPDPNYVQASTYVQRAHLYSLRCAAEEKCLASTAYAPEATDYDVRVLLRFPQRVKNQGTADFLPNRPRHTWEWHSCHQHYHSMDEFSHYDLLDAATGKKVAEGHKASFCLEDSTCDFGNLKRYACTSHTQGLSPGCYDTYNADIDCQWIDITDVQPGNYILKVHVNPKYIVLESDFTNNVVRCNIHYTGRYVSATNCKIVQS
How it was run: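 Recombinant human LOXL1 expressed and purified from cDNA; 30 min preincubation with compound at 37 °C in urea/borate buffer, then Amplex Red/HRP with 10 mM putrescine; H2O2 fluorescence read every 2.5 min for 30 min at 37 °C.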

[2] = Stability in dog microsomes assessed as half life; type: ADME, Canis lupus familiaris, Microsome
Lysyl oxidase homolog 2 = molecular target: T3, Lysyl oxidase homolog 2 (Homo sapiens, UniProt Q9Y4K0); assay: Inhibition of recombinant human C-terminal His-tagged […] (1-774 residues) expressed in mouse myeloma cells assessed as inhibition of collagen oxidation measured every 1 min for 3 hrs by Amplex-Red oxidation assay; type: cell-based
T3 sequence (Q9Y4K0 whole entry): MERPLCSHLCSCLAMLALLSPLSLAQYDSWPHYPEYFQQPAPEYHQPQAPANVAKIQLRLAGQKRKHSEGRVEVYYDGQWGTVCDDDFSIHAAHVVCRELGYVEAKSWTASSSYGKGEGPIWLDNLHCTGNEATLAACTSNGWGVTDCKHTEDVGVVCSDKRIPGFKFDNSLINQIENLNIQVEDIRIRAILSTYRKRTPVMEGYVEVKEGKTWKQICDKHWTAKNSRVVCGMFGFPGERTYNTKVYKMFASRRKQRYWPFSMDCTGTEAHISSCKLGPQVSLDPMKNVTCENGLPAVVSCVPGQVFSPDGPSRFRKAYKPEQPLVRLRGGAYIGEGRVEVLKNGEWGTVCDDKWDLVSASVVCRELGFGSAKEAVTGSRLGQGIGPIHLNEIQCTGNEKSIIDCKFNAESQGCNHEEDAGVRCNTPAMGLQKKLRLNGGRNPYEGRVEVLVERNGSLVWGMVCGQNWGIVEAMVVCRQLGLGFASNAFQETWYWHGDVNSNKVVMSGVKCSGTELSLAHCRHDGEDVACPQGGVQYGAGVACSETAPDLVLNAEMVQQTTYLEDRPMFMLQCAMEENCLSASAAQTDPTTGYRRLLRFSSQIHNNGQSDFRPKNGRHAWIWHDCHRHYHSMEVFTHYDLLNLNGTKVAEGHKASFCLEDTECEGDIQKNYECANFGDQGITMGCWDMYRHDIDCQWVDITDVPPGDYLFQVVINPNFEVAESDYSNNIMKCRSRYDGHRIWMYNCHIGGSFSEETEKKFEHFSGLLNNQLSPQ
How it was run: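 Rat tail type I collagen (1.5 mg/mL in 50 mM borate pH 8.2) combined with rhLOXL2 with or without inhibitor (BAPN 100 µM control). Amplex Red (120 µM)/HRP (1.5 U/mL) mix added. Fluorescence read every 1 min for 3 h at 37 °C; slope from the linear 20-40 min phase used for IC50.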

Drug metabolism [1]	IC50 (Protein-lysine 6-oxidase)	IC50 (Lysyl oxidase homolog 1)	half-life [2]	IC50 (Lysyl oxidase homolog 2)	SMILES	inhibition (Mus musculus)
Metabolite_Detected	–	–	–	–	CCOC(=O)c1ccc2c(c1)c(-c1cccc(S(=O)(=O)N(C)C)c1)c(C)n2C/C(F)=C/CN.Cl	Active
–	1260 nM	2260 nM	> 1.5 h	13 nM	Cc1c(-c2cccc(S(=O)(=O)N(C)C)c2)c2cc(C(=O)O)ccc2n1C/C(F)=C/CN.Cl	–
